Results gathered from unrelated publications.
Each line is one published result; the experiments were not run side by side.
Cell line: MDA-MB-231
Observed: cell growth or viability

Cc1ccc(S(=O)(=O)n2cc(/C=N/NC(=O)c3ccc(Br)cc3)c3ccccc32)cc1 — IC50 (MTT; 48 h): 22.4 µM
Cc1cc(NS(=O)(=O)c2ccc(NC(=O)/C(C#N)=C/c3ccncc3)cc2)no1 — IC50 (MTT; 48 h): 116 µM
O=C1Nc2ccccc2/C1=N/N=C/c1cccc([N+](=O)[O-])c1 — IC50 (MTT; 48 h): 21.1 µg/mL
Cc1ccc(S(=O)(=O)n2cc(/C=N/NC(=O)c3ccc(C)c(F)c3)c3ccccc32)cc1 — IC50 (MTT; 48 h): 21.3 µM
COc1cccc(NC(=O)Nc2ccc(Oc3nc4ccccc4n4cnnc34)cc2)c1 — IC50 (MTT; 24 h): 21.7 µM
Nc1ccn([C@@H]2O[C@H](CO)[C@@H](O)C2(F)F)c(=O)n1 — IC50 (MTT; 24 h): 7.1 µg/mL
CC(C)[C@@H]1NC(=O)/C(=C/c2cnc[nH]2)NC1=O — IC50 (SRB): > 15 µM
COc1ccccc1/C=N/N=C1\C(=O)Nc2ccccc21 — IC50 (MTT; 48 h): 26.3 µg/mL
COc1cc([C@@H]2c3cc4c(cc3[C@@H](O[C@@H]3O[C@@H]5CO[C@@H](C)O[C@H]5[C@H](O)[C@H]3O)[C@H]3COC(=O)[C@H]23)OCO4)cc(OC)c1O — IC50 (ATP luminescence; 48 h): 2.15 µM
C[C@H]1[C@H](C)CC[C@]2(C)CC[C@]3(C)C(=CC(=O)[C@@H]4[C@@]5(C)CC[C@@H](O)[C@](C)(C(=O)NCc6cn(-c7ccc(Cl)cc7)nn6)[C@@H]5CC[C@]43C)[C@H]12 — IC50 (MTT; 24 h): 106 µM
C[C@H]1[C@H](C)CC[C@]2(C(=O)O)CC[C@]3(C)C(=CC[C@@H]4[C@@]5(C)CC[C@H](O)C(C)(C)[C@@H]5CC[C@]43C)[C@H]12 — IC50 (thymidine uptake; 24 h): 13.1 µM
Cc1ccc(S(=O)(=O)n2cc(/C=N/NC(=O)Cc3cc(F)cc(F)c3)c3ccccc32)cc1 — IC50 (MTT; 48 h): 32.1 µM
C[C@H]1[C@H](C)CC[C@]2(C)CC[C@]3(C)C(=CC(=O)[C@@H]4[C@@]5(C)CC[C@@H](O)[C@](C)(C(=O)NCc6cn(-c7cccc(C(F)(F)F)c7)nn6)[C@@H]5CC[C@]43C)[C@H]12 — IC50 (MTT; 24 h): 70.4 µM
COc1cc([C@@H]2c3cc4c(cc3[C@@H](O[C@@H]3O[C@@H]5CO[C@@H](C)O[C@H]5[C@H](O)[C@H]3O)[C@H]3COC(=O)[C@H]23)OCO4)cc(OC)c1O — IC50 (MTT; 48 h): 21.2 µM
C[C@H]1[C@H](C)CC[C@]2(C)CC[C@]3(C)C(=CC(=O)[C@@H]4[C@@]5(C)CC[C@@H](O)[C@](C)(C(=O)NCc6cn(-c7ccc(F)cc7)nn6)[C@@H]5CC[C@]43C)[C@H]12 — IC50 (MTT; 24 h): 71.4 µM
Cc1ccc(S(=O)(=O)n2cc(/C=N/NC(=O)c3ccccc3Br)c3ccccc32)cc1 — IC50 (MTT; 48 h): 29.4 µM
CC(C)CNC(=S)N/N=C/c1cccc2cc3ccccc3nc12 — IC50 (MTT; 48 h): > 50 µM
Cc1cc(NS(=O)(=O)c2ccc(NC(=O)/C(C#N)=C/c3ccc(N4CCCC4)cc3)cc2)no1 — IC50 (MTT; 48 h): 109 µM
CCCNC(=S)N/N=C/c1cccc2cc3ccccc3nc12 — IC50 (MTT; 48 h): > 50 µM
Cc1sc2c(c1C)C(c1ccc(Cl)cc1)=N[C@@H](CC(=O)NCCCCNC(=O)COc1cccc3c1C(=O)N(C1CCC(=O)NC1=O)C3=O)c1nnc(C)n1-2 (stereo partly drawn) — IC50 (CCK-8; 72 h): 1.14 µM
Cc1ccc(C(C)C)c(OC2=C(Cl)C(=O)c3ccccc3C2=O)c1 — IC50 (MTT; 24 h): 60 µg/mL
COc1ccc(C(=O)N/N=C/c2cn(S(=O)(=O)c3ccc(C)cc3)c3ccccc23)cc1 — IC50 (MTT; 48 h): 34.4 µM
CN1CCc2c(c3ccccc3n2Cc2ccc(C(=O)NO)cc2)C1 — IC50 (CCK-8; 48 h): 24.7 µM
C=CC(C)(C)c1[nH]cnc1/C=C1/NC(=O)[C@H](C(C)C)NC1=O — IC50 (SRB): > 15 µM
COc1ccccc1-n1cc(CNC(=O)[C@@]2(C)[C@H](O)CC[C@@]3(C)[C@H]2CC[C@]2(C)[C@@H]3C(=O)C[C@@H]3[C@@H]4[C@@H](C)[C@H](C)CC[C@]4(C)CC[C@]32C)nn1 — IC50 (MTT; 24 h): 71.2 µM
Cc1cc(NS(=O)(=O)c2ccc(NC(=O)/C(C#N)=C/c3cccnc3)cc2)no1 — IC50 (MTT; 48 h): 184 µM
Nc1nc2cc(CC[C@H]3C[C@@H](n4ccc5c(N)ncnc54)[C@H](O)[C@@H]3O)ccc2cc1Br — IC50 (CCK-8; 72 h): > 100 µM
Fc1ccc(NC(=S)N/N=C/c2cccc3cc4ccccc4nc23)cc1 — IC50 (MTT; 48 h): > 50 µM
CC1CCC(C(C)C)C(OC2=C(Cl)C(=O)c3ccccc3C2=O)C1 (stereo not drawn) — IC50 (MTT; 24 h): 5 µg/mL
CO[C@H]1[C@H](O[C@H]([C@H]2O[C@@H](n3ccc(=O)[nH]c3=O)[C@H](O)[C@@H]2O)[C@H](NCCCNC(=O)[C@@H](NC(=O)[C@@H](NC(=O)N[C@H](C(=O)O)C(C)C)[C@@H]2CCN=C(N)N2)[C@@H](O)C(C)C)C(=O)O)O[C@H](CN)[C@H]1O — IC50 (WST-1): > 35 µM
Cc1ccc(S(=O)(=O)n2cc(/C=N/NC(=O)c3ccccc3C)c3ccccc32)cc1 — IC50 (MTT; 48 h): 27.2 µM
O=C(Nc1ccc(Cl)cc1)Nc1ccc(Oc2nc3ccccc3n3cnnc23)cc1 — IC50 (MTT; 24 h): > 68 µM
Cc1ccc(S(=O)(=O)n2cc(/C=N/NC(=O)c3ccccc3)c3ccccc32)cc1 — IC50 (MTT; 48 h): 24.1 µM
COc1cccc(NC(=S)N/N=C/c2cccc3cc4ccccc4nc23)c1 — IC50 (MTT; 48 h): > 50 µM
COc1cccc2c1C(=O)c1c(O)c3c(c(O)c1C2=O)C[C@@](O)(C(=O)CO)C[C@@H]3O[C@H]1C[C@H](N)[C@H](O)[C@H](C)O1 — IC50 (SRB): 0.18 µM
Cc1ccc(S(=O)(=O)n2cc(/C=N/NC(=O)Cc3ccccc3C(F)(F)F)c3ccccc32)cc1 — IC50 (MTT; 48 h): 20.1 µM
